Results as given in ChEMBL document CHEMBL4422700, “Trichothecenes from a Soil-Derived Trichoderma brevicompactum” (J Nat Prod, 2019).
Values after ≈ are worked out from the molar mass of the structure shown. Active and inactive are the calls of the source. The calls are words filed in the database; no cut-off is given here.

Tests used:
Vero = assay: Cytotoxicity against African green monkey Vero cells assessed as reduction in cell viability by resazurin microplate assay; format: cell-based, Chlorocebus sabaeus
Outline: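 Vero (African green monkey kidney fibroblast) cells, run in triplicate. Ellipticine served as positive control.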

KB = assay: Cytotoxicity against human KB cells assessed as reduction in cell viability by resazurin microplate assay; format: functional, cell-based
Outline: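 KB cells tested by resazurin microplate assay. Ellipticine served as positive control.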

Nannizzia gypsea = assay: Antifungal activity against Microsporum gypseum by colorimetric broth microdilution method; format: functional
Plasmodium falciparum = assay: Antimalarial activity against multidrug-resistant Plasmodium falciparum K1 infected in erythrocytes assessed as reduction in [3H]-hypoxanthine incorporation incubated for 24 hrs before [3H]-hypoxanthine addition and measured after 24 hrs by microplate scintillation counting based microculture radioisotope technique; format: functional, organism-based
Outline: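 Ring-stage K1 culture in RPMI-1640 at 1.5% erythrocyte suspension and 1% parasitaemia, exposed to test solution at 37 °C under CO2 for 24 h. 3H-hypoxanthine (0.5 μCi per well) was then added and incubation continued 24 h. Incorporation was read by scintillation counting; % growth = CPM treated/CPM untreated × 100. Dihydroartemisinin served as standard.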

Cryptococcus neoformans = assay: Antifungal activity against flucytosine-resistant, Cryptococcus neoformans ATCC 90113 by colorimetric broth microdilution method; format: functional
Candida albicans = assay: Antifungal activity against Candida albicans NCPF3153 by colorimetric broth microdilution method; format: functional
[1] = Plasmodium falciparum, K1, read-out: IC50

SMILES | MIC (Nannizzia gypsea) | MIC (Cryptococcus neoformans) | MIC (Candida albicans) | IC50 (Vero; vero) [µM] | IC50 (KB; kb) [µM] | IC50 (Plasmodium falciparum; read-out: IC50) [µM] | further results
Cc1c2ccncc2c(C)c2c1[nH]c1ccccc12 [ELLIPTECINE] |  |  |  |  |  |  | IC50 (Vero; Chlorocebus sabaeus, Vero): 4.1 µM
CC1=C[C@]23O[C@@H]4C[C@@H](O)[C@](C)([C@@]2(C)CC1)[C@]4(CO)O3 | inactive | 16 µg/mL (≈ 60.1 µM) | 16 µg/mL (≈ 60.1 µM) |  |  |  | IC50 (Vero; Chlorocebus sabaeus, Vero): 15.3 µM; IC50 (KB; Homo sapiens, KB): 44.7 µM; IC50 (Plasmodium falciparum; [1]): 7.4 µM
CC1=C[C@H]2O[C@@H]3C[C@@H](O)[C@](C)([C@@]2(C)CC1)[C@]31CO1 [TRICHODERMOL] | inactive |  |  | 6.9 | 16.1 | 7.1 | 
CC(=O)O[C@@H]1C[C@H]2O[C@@H]3C[C@H](CO)CC[C@]3(C)[C@]1(C)[C@]21CO1 | inactive | inactive | inactive | 45.9 | 116 |  | IC50 (Plasmodium falciparum): Not Active
CC(=O)O[C@@H]1C[C@H]2O[C@@H]3C=C(C=O)CC[C@]3(C)[C@]1(C)[C@]21CO1 | inactive |  |  | 9.9 | 3.7 | 9.6 | 
CC(=O)O[C@@H]1C[C@H]2O[C@@H]3C=C(CO)CC[C@]3(C)[C@]1(C)[C@]21CO1 | inactive |  |  | 7.8 | 20.6 | 8.8 | 
C[C@@H]1[C@H](O)[C@@H](C)/C=C/C=C/C=C/C=C/C=C/C=C/C=C/[C@H](O[C@@H]2O[C@H](C)[C@@H](O)[C@H](N)[C@@H]2O)C[C@@H]2O[C@](O)(C[C@@H](O)C[C@@H](O)[C@H](O)CC[C@@H](O)C[C@@H](O)CC(=O)O[C@H]1C)C[C@H](O)[C@H]2C(=O)O [AMPHOTERICIN B] |  | 0.25 µg/mL (≈ 0.271 µM) | 0.5 µg/mL (≈ 0.541 µM) |  |  |  | 
Clc1ccc(COC(Cn2ccnc2)c2ccc(Cl)cc2Cl)c(Cl)c1 (configuration not stated) [MICONAZOLE] | 1 µg/mL (≈ 2.4 µM) |  |  |  |  |  | 
C[C@H]1C(O)O[C@@H]2O[C@@]3(C)CC[C@H]4[C@H](C)CCC1C24OO3 (some centres not stated) |  |  |  |  |  |  | IC50 (Plasmodium falciparum; [1]): 0.0022 µM
CC(=O)O[C@@H]1C[C@H]2O[C@@H]3C=C(C)CC[C@]3(C)[C@]1(C)[C@]21CO1 |  |  |  | 0.4 | 2.4 | 0.1 | 
